Tests used:
[1] = target: Serine/threonine-protein kinase BRSK1 (Homo sapiens) (UniProt Q8TDC3); assay: Binding affinity to wild-type human partial length BRSK1 (M1 to E754 residues) expressed in bacterial expression system assessed as residual binding level at 1 uM by Kinomescan method relative to control
[2] = target: Tyrosine-protein kinase BTK (Homo sapiens) (UniProt Q06187); assay: Binding affinity to wild-type human full length BTK (M1 to S659 residues) expressed in mammalian expression system assessed as residual binding level at 1 uM by Kinomescan method relative to control
How it was run: (§1)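 KinomeScan, an active site-directed competition binding panel of 468 kinases. The test compound was at 1 μM. The readout is remaining kinase binding as a percentage of the DMSO control. Scores above 35% were treated as weak binding and not listed.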

[3] = target: Cyclin-dependent kinase 2 (Homo sapiens) (UniProt P24941); assay: Binding affinity to wild-type human full length CDK2 (M1 to L298 residues) expressed in bacterial expression system assessed as residual binding level at 1 uM by Kinomescan method relative to control
How it was run: (§2)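 Active-site-directed KinomeScan competition binding panel covering 468 kinases, compound tested at 1 μM. Each readout is the kinase signal remaining with compound, expressed as a percentage of the DMSO control. […]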

[4] = target: Casein kinase I isoform delta (Homo sapiens) (UniProt P48730); assay: Binding affinity to wild-type human full length CSNK1D (M1 to K409 residues) expressed in bacterial expression system assessed as residual binding level at 1 uM by Kinomescan method relative to control; how it was run: as §2
[5] = target: Death-associated protein kinase 2 (Homo sapiens) (UniProt Q9UIK4); assay: Binding affinity to wild-type human full length DAPK2 (M1 to S370 residues) expressed in bacterial expression system assessed as residual binding level at 1 uM by Kinomescan method relative to control; how it was run: as §2
Chain of Death-associated protein kinase 2 (Homo sapiens) (Q9UIK4 whole entry, looked up, the tested form may be a part): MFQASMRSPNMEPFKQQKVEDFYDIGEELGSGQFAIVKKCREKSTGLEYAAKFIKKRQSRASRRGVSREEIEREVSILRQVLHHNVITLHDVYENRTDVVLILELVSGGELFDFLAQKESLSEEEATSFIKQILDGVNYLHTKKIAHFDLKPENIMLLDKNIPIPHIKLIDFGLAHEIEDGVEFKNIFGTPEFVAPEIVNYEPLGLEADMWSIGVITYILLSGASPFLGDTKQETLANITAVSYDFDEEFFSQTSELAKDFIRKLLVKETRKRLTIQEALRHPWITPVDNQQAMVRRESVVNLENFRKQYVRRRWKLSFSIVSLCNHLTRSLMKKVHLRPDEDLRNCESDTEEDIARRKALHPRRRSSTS

[6] = tested on: Epidermal growth factor receptor (Homo sapiens), P00533 [UNDEFINED MUTATION]; assay: Binding affinity to human partial length EGFR E746-A750del mutant expressed in bacterial expression system assessed as residual binding level at 1 uM by Kinomescan method relative to control
How it was run: (§3)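 KinomeScan active site-directed competition binding panel (468 kinases), compound tested at 1 μM. Result expressed as remaining kinase signal versus DMSO control (percent of control).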

[7] = target: Tyrosine-protein kinase JAK1 (Homo sapiens) (UniProt P23458); assay: Binding affinity to wild-type human partial length JAK1 JH1 catalytic domain (V856 to K1154 residues) expressed in bacterial expression system assessed as residual binding level at 1 uM by Kinomescan method relative to control
Chain of Tyrosine-protein kinase JAK1 (Homo sapiens) (P23458 whole entry, the tested form may be a part): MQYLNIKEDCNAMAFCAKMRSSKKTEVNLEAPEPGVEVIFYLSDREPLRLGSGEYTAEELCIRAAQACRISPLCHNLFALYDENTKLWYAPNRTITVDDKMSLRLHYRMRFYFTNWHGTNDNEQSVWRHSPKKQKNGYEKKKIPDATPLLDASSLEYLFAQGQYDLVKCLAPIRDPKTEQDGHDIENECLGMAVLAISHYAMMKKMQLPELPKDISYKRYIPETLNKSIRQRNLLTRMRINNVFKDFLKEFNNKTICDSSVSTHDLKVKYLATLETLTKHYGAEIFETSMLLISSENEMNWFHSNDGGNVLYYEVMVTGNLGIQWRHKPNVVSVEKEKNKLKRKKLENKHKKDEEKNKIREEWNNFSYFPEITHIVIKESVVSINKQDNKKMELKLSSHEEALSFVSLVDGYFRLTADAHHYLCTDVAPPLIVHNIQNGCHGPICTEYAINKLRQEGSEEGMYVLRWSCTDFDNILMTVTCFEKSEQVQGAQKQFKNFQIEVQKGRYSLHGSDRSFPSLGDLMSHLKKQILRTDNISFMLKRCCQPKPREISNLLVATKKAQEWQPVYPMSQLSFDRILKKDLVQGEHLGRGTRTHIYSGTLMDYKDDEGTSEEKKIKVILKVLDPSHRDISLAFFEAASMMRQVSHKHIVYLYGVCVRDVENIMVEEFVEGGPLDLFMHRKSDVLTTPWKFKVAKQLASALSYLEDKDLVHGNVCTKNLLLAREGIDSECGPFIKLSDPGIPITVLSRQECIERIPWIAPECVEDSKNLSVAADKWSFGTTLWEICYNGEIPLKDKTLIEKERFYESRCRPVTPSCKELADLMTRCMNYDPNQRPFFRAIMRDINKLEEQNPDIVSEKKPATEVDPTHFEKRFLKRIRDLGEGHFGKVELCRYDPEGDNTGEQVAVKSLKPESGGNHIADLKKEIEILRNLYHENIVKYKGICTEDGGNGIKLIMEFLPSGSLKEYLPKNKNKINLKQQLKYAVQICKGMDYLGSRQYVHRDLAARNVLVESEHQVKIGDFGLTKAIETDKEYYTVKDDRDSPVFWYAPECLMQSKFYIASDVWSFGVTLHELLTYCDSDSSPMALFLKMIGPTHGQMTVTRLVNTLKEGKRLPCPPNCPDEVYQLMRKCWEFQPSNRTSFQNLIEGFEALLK

[8] = target: Tyrosine-protein kinase JAK2 (Homo sapiens) (UniProt O60674); assay: Binding affinity to wild-type human partial length JAK2 JH1 catalytic domain (A829 to G1132 residues) expressed in mammalian expression system assessed as residual binding level at 1 uM by Kinomescan method relative to control
How it was run: (§4)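 Active-site-directed competition binding panel of 468 kinases (KinomeScan), compound at 1 μM. The read-out is kinase remaining bound, given as a percentage of the DMSO control. […]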

[9] = target: Mast/stem cell growth factor receptor Kit (Homo sapiens) (UniProt P10721); assay: Binding affinity to wild-type human partial length KIT (I571 to D952 residues) expressed in bacterial expression system assessed as residual binding level at 1 uM by Kinomescan method relative to control
[10] = tested on: Mast/stem cell growth factor receptor Kit (Homo sapiens), P10721 [D816H]; assay: Binding affinity to human partial length KIT D816H mutant (I571 to D952 residues) expressed in mammalian expression system assessed as residual binding level at 1 uM by Kinomescan method relative to control; how it was run: as §3
[11] = target: Mitogen-activated protein kinase kinase kinase 15 (Homo sapiens) (UniProt Q6ZN16); assay: Binding affinity to wild-type human partial length MAP3K15 (T625 to L932 residues) expressed in mammalian expression system assessed as residual binding level at 1 uM by Kinomescan method relative to control; how it was run: as §4
[12] = target: Dual specificity mitogen-activated protein kinase kinase 3 (Homo sapiens) (UniProt P46734); assay: Binding affinity to wild-type human full length MEK3 (M1 to S318 residues) expressed in mammalian expression system assessed as residual binding level at 1 uM by Kinomescan method relative to control; how it was run: as §1
Chain of Dual specificity mitogen-activated protein kinase kinase 3 (Homo sapiens) (P46734 whole entry, the tested form may be a part): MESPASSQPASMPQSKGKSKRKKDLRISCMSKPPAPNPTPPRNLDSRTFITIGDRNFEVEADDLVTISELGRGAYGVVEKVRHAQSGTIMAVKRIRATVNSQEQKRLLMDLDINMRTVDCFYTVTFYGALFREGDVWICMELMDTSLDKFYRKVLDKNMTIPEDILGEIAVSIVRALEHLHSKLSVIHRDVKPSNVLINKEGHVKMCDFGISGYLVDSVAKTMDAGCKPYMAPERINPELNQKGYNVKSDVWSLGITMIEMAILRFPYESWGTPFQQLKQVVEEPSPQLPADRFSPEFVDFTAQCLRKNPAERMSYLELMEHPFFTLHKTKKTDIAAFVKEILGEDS

[13] = target: Serine/threonine-protein kinase 24 (Homo sapiens) (UniProt Q9Y6E0); assay: Binding affinity to wild-type human partial length MST3 (A30 to S311 residues) expressed in bacterial expression system assessed as residual binding level at 1 uM by Kinomescan method relative to control
[14] = target: Serine/threonine-protein kinase Nek11 (Homo sapiens) (UniProt Q8NG66); assay: Binding affinity to wild-type human partial length NEK11 (M1 to E313 residues) expressed in mammalian expression system assessed as residual binding level at 1 uM by Kinomescan method relative to control; how it was run: as §4
Chain of Serine/threonine-protein kinase Nek11 (Homo sapiens) (Q8NG66 whole entry, the tested form may be a part): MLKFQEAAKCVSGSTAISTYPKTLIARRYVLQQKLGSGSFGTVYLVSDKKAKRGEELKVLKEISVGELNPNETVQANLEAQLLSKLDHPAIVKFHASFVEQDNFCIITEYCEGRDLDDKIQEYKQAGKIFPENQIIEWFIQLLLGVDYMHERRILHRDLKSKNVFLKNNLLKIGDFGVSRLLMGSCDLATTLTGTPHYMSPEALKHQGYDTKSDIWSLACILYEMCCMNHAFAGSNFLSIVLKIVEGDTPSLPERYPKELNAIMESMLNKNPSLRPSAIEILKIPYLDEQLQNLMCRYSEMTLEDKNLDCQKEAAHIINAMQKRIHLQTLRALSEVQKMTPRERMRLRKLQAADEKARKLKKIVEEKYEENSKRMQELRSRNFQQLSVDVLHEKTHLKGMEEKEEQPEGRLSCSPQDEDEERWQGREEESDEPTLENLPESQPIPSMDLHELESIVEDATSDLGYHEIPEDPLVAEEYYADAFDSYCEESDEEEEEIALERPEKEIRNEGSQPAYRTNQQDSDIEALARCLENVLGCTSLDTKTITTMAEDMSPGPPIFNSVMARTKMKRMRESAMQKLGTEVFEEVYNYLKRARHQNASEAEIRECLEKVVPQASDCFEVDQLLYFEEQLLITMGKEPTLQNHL

[15] = target: Serine/threonine-protein kinase PAK 6 (Homo sapiens) (UniProt Q9NQU5); assay: Binding affinity to wild-type human partial length PAK6 (N298 to C681 residues) expressed in bacterial expression system assessed as residual binding level at 1 uM by Kinomescan method relative to control; how it was run: as §4
[16] = target: Cyclin-dependent kinase 17 (Homo sapiens) (UniProt Q00537); assay: Binding affinity to wild-type human full length PCTK2 (M1 to F523 residues) expressed in bacterial expression system assessed as residual binding level at 1 uM by Kinomescan method relative to control
How it was run: (§5)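 Active-site-directed competition binding panel (KinomeScan) covering 468 kinases. Test agent was screened at 1 μM. The read-out is the remaining kinase signal expressed relative to a DMSO control. Scores above 35%, taken as weak binding, were not reported.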

[17] = target: Platelet-derived growth factor receptor beta (Homo sapiens) (UniProt P09619); assay: Binding affinity to wild-type human partial length PDGFRB (V582 to Y1009 residues) expressed in bacterial expression system assessed as residual binding level at 1 uM by Kinomescan method relative to control; how it was run: as §4
[18] = target: cAMP-dependent protein kinase catalytic subunit beta (Homo sapiens) (UniProt P22694); assay: Binding affinity to wild-type human full length PKAC-beta (M1 to F351 residues) expressed in bacterial expression system assessed as residual binding level at 1 uM by Kinomescan method relative to control; how it was run: as §5
[19] = target: Serine/threonine-protein kinase PLK2 (Homo sapiens) (UniProt Q9NYY3); assay: Binding affinity to wild-type human partial length PLK2 (H58 to F354 residues) expressed in mammalian expression system assessed as residual binding level at 1 uM by Kinomescan method relative to control
Chain of Serine/threonine-protein kinase PLK2 (Homo sapiens) (Q9NYY3 whole entry, looked up, the tested form may be a part): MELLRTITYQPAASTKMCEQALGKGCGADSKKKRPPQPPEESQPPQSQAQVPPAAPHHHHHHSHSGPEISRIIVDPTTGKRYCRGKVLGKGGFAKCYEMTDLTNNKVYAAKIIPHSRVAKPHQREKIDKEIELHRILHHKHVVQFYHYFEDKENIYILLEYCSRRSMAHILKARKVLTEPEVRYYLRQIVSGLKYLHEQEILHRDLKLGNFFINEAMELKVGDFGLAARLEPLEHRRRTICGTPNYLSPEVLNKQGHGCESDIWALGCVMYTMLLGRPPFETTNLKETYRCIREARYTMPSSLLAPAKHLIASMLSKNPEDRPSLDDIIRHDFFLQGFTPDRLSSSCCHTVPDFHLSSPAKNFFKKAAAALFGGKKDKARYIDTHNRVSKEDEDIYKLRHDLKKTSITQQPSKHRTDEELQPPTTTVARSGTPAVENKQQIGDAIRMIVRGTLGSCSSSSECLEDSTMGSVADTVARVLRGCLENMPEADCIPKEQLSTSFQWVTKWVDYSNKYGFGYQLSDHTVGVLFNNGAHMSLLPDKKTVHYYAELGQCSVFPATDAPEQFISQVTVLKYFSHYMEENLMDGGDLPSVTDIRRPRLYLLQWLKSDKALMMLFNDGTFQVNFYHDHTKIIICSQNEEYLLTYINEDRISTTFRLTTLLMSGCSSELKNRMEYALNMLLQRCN

[20] = target: Protein-tyrosine kinase 2-beta (Homo sapiens) (UniProt Q14289); assay: Binding affinity to wild-type human full length PYK2 (M1 to E967 residues) expressed in bacterial expression system assessed as residual binding level at 1 uM by Kinomescan method relative to control; how it was run: as §5
Chain of Protein-tyrosine kinase 2-beta (Homo sapiens) (Q14289 whole entry, looked up, the tested form may be a part): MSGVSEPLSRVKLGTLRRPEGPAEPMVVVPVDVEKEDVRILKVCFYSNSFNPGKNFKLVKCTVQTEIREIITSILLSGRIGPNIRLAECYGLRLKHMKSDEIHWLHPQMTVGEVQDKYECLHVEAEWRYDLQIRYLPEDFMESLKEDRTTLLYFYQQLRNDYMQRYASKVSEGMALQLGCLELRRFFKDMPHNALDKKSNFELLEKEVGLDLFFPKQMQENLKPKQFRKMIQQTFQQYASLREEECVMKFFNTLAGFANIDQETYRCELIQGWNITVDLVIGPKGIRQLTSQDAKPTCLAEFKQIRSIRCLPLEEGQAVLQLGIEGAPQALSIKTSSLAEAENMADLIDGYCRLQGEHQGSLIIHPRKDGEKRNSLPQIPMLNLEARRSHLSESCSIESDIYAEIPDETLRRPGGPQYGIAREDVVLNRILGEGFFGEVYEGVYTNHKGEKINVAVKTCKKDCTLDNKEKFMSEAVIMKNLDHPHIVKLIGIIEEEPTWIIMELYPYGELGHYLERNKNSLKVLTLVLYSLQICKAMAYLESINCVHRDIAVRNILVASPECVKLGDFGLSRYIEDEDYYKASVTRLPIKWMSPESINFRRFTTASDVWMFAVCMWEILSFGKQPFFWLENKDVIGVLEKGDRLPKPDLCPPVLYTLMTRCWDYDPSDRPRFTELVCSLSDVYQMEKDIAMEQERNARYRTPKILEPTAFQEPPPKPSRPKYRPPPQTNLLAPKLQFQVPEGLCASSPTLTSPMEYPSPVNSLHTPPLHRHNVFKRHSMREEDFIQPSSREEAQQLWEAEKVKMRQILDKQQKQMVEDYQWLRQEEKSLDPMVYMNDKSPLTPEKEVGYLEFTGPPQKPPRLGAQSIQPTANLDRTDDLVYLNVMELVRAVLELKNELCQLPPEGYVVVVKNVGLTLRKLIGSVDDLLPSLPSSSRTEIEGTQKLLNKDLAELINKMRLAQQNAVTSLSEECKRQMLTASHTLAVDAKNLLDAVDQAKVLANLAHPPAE

[21] = target: Serine/threonine-protein kinase SIK3 (Homo sapiens) (UniProt Q9Y2K2); assay: Binding affinity to wild-type human partial length QSK (A90 to L395 residues) expressed in mammalian expression system assessed as residual binding level at 1 uM by Kinomescan method relative to control; how it was run: as §4

Chain of Serine/threonine-protein kinase BRSK1 (Homo sapiens) (Q8TDC3 whole entry, the tested form may be a part): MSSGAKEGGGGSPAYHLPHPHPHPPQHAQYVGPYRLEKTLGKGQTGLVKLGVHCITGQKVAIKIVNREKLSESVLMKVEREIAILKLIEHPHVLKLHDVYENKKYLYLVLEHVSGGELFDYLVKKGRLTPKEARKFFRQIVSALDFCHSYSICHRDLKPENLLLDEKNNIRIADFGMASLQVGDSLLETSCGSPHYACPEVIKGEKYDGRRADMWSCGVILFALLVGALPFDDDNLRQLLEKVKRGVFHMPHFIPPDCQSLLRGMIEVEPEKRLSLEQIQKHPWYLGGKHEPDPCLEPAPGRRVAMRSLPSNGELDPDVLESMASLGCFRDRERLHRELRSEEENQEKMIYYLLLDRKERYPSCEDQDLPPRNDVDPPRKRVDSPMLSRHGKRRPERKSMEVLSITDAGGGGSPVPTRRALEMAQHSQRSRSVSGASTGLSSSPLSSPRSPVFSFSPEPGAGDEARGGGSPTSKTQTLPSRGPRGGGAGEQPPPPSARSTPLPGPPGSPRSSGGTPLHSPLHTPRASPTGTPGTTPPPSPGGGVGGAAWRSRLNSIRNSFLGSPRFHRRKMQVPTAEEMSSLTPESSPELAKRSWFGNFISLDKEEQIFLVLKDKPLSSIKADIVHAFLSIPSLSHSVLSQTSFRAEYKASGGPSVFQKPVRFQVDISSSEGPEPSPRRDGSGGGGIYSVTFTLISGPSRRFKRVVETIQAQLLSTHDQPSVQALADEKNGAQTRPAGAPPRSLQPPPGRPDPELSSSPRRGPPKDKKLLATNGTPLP

C=CC(=O)Nc1ccccc1Nc1nc(Nc2ccc(N3CCN(C)CC3)cc2)ncc1C(=O)Nc1c(C)cccc1Cl
Activity [1]: 100% | Activity [2]: 0.1% | Activity [3]: 100% | Activity [4]: 100% | Activity [5]: 100% | Activity [6]: 67% | Activity [7]: 100% | Activity [8]: 90% | Activity [9]: 40% | Activity [10]: 41% | Activity [11]: 80% | Activity [12]: 69% | Activity [13]: 100% | Activity [14]: 72% | Activity [15]: 81% | Activity [16]: 100% | Activity [17]: 29% | Activity [18]: 100% | Activity [19]: 100% | Activity [20]: 100% | Activity [21]: 69%

— ChEMBL document CHEMBL4354843, “Structure-Based Design of a Potent and Selective Covalent Inhibitor for SRC Kinase That Targets a P-Loop Cysteine” (J Med Chem, 2020)
